Laboratory results as given in ChEMBL document CHEMBL3808283, “Biological Characterization and in Vivo Assessment of the Activity of a New Synthetic Macrocyclic Antifungal Compound” (J Med Chem, 2016).
Converted amounts (≈) assume the structure as drawn. The source made the active and inactive calls. The calls are words filed in the database; no cut-off is given here.

Legend:
Candida albicans [1] = assay: Upregulation of ARE2 gene expression in Candida albicans SC5314 at 3 uM after 45 mins by microarray method relative to control; format: functional
Summary of the method: (§1)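 Log-phase C. albicans SC5314 in liquid YEPD exposed to 3 µM final for 15 or 45 min; untreated controls taken at the same time points. Three biological replicates. RNA extracted by glass-bead/phenol-chloroform method and integrity checked. One-color Cy3-labeled cRNA (600 ng) hybridized 17 h at 65 °C to 8 × 15K arrays. Expression expressed as fold change versus control.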

Candida albicans [2] = assay: Upregulation of LCB4 gene expression in Candida albicans SC5314 at 3 uM after 45 mins by microarray method relative to control; format: functional; summary of the method: as §1
Candida albicans [3] = assay: Upregulation of CDR1 gene expression in Candida albicans SC5314 at 3 uM after 15 to 45 mins by qRT-PCR method; format: functional, organism-based
Summary of the method: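 Log-phase C. albicans treated at 3 µM. RNA extracted with glass-bead disruption, then DNase-treated (10 µg per preparation). Target gene CT values were normalized to an endogenous reference. Fold change calculated as mean normalized expression of samples relative to a selected control.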

Candida albicans [4] = assay: Antifungal activity against fluconazole-susceptible Candida albicans ATCC 90028 in immunocompetent Balb/c mouse candidiasis model assessed as reduction in CFU count in spleen at 20 to 40 mg/kg/day, ip regime measured on day 7 post infection; format: functional, organism-based
Summary of the method: (§2)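 Immunocompetent BALB/c mice, 10 per strain group, injected in the lateral tail vein with 7 × 10^4 CFU of C. albicans in 200 µL sterile saline. Compound given ip daily, 100 µL of 0.1 mg/mL in DMSO/PEG 400 2:1; fluconazole control ip at 8 mg/kg/day. On day 7, spleen and kidneys were excised, weighed and homogenized in saline, then plated on YPD agar for 2 days at 30 °C. Read-out CFU/g; Wilcoxon rank-sum test, P<0.05.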

Candida albicans [5] = assay: Antifungal activity against azole-susceptible Candida albicans isolate DSY294 in immunocompetent Balb/c mouse candidiasis model assessed as reduction in CFU count in spleen at 40 mg/kg/day, ip regime measured on day 7 post infection; format: functional, organism-based; summary of the method: as §2
Candida albicans [6] = assay: Antifungal activity against azole-resistant Candida albicans isolate DSY296 in immunocompetent Balb/c mouse candidiasis model assessed as reduction in CFU count in kidney at 40 mg/kg/day, ip regime measured on day 7 post infection; format: functional, organism-based
Summary of the method: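 Immunocompetent BALB/c mice, 10 per strain group, received 7 × 10^4 CFU of C. albicans in 200 µL saline via the lateral vein. Drug was given i.p. daily at 40 mg/kg/day as a 0.1 mg/mL solution in DMSO/PEG 400 (2:1), 100 µL per dose. On day 7, spleen and kidneys were weighed, homogenized, and plated on YPD agar (2 days, 30 °C) for CFU/g. Analysis used Wilcoxon rank-sum, P<0.05.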

Pichia kudriavzevii [7] = assay: Ratio of MIC at 24 hrs to MIC at 48 hrs for Candida krusei 193T; format: functional
Summary of the method: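 MICs by EUCAST broth microdilution, with the update for non-fermenting yeasts, incubated at 37 °C. Read at 24, 48 and 72 h as the lowest concentration preventing visible growth.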

Cryptococcus neoformans [8] = assay: Antifungal activity against Cryptococcus neoformans up to 96 hrs by broth dilution assay; format: functional, organism-based
Candida albicans [9] = assay: Upregulation of orf19.1438 gene expression in Candida albicans SC5314 at 3 uM after 15 mins by microarray method relative to control; format: functional; summary of the method: as §1
Candida albicans [10] = assay: Upregulation of orf19.2726 gene expression in Candida albicans SC5314 at 3 uM after 15 mins by microarray method relative to control; format: functional
Summary of the method: (§3)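 Log-phase cultures in liquid YEPD were exposed to 3 µM compound (final) for 15 or 45 min, with untreated controls sampled at the same times, in three biological replicates. Total RNA was extracted by glass-bead/phenol-chloroform disruption and integrity-checked. One-color Cy3-labelled cRNA (600 ng) was hybridized for 17 h at 65 °C to 8 × 15K arrays, and fold change was taken versus control.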

Candida albicans [11] = assay: Upregulation of orf19.4907 gene expression in Candida albicans SC5314 at 3 uM after 15 mins by microarray method relative to control; format: functional; summary of the method: as §3
Candida albicans [12] = assay: Upregulation of IFU5 gene expression in Candida albicans SC5314 at 3 uM after 15 mins by microarray method relative to control; format: functional; summary of the method: as §1
Candida albicans [13] = assay: Upregulation of orf19.4531 gene expression in Candida albicans SC5314 at 3 uM after 45 mins by microarray method relative to control; format: functional; summary of the method: as §3
Candida albicans [14] = assay: Upregulation of PDR16 gene expression in Candida albicans SC5314 at 3 uM after 45 mins by microarray method relative to control; format: functional; summary of the method: as §1
Candida albicans [15] = assay: Upregulation of orf19.3089 gene expression in Candida albicans SC5314 at 3 uM after 45 mins by microarray method relative to control; format: functional; summary of the method: as §3
Candida albicans [16] = assay: Upregulation of CRZ2 gene expression in Candida albicans SC5314 at 3 uM after 45 mins by microarray method relative to control; format: functional; summary of the method: as §1
Candida albicans [17] = assay: Antifungal activity against Candida albicans ATCC 60193 measured at 24 hrs by broth dilution assay; format: functional; details: ATCC 60193, 24 h
Summary of the method: (§4)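 EUCAST broth microdilution, including the update for non-fermenting yeasts (Cryptococcus, Geotrichum), on clinical and reference yeast isolates. Incubated at 37 °C and read at 24, 48 and 72 h. MIC taken as the lowest concentration with no visible growth. For Cryptococcus and Geotrichum, MICs were read only once growth was visible in the control row.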

Candida albicans [18] = assay: Antifungal activity against Candida albicans 53T measured at 48 hrs by broth dilution assay; format: functional; summary of the method: as §4
Pichia kudriavzevii [19] = assay: Antifungal activity against Candida krusei 193T measured at 48 hrs by broth dilution assay; format: functional; summary of the method: as §4
Candida parapsilosis [20] = assay: Antifungal activity against Candida parapsilosis 81E measured at 24 hrs by broth dilution assay; format: functional; details: Lodderomyces parapsilosis; summary of the method: as §4
Candida parapsilosis [21] = assay: Antifungal activity against Candida parapsilosis 81E measured at 48 hrs by broth dilution assay; format: functional; details: Lodderomyces parapsilosis; summary of the method: as §4
Nakaseomyces glabratus = assay: Antifungal activity against Candida glabrata 70 measured at 24 hrs by broth dilution assay; format: functional; details: Nakaseomyces glabratus, 70, 24 h; summary of the method: as §4
Candida tropicalis = assay: Antifungal activity against Candida tropicalis 86E measured at 72 hrs by broth dilution assay; format: functional; summary of the method: as §4
Cryptococcus neoformans [22] = assay: Antifungal activity against Cryptococcus neoformans measured at 48 hrs by broth dilution assay; format: functional, organism-based; summary of the method: as §4
Candida parapsilosis [23] = assay: Fungistatic activity against Candida parapsilosis 81E at 20 uM after 24 to 48 hrs by time kill assay; format: functional, organism-based
Summary of the method: (§5)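 EUCAST broth microdilution at 37 °C. From wells at MIC, 2×, 4× and 8× MIC, 10 µL aliquots were taken, serially 10-fold diluted in saline and plated on Sabouraud dextrose agar. Plates were incubated at 37 °C for 24/48 h, and 48 h for Cryptococcus and Geotrichum. Done in duplicate, detection limit 10 CFU/mL. A drop of at least 3 Log10 CFU/mL from the initial inoculum in 24 h counts as fungicidal; a smaller drop counts as fungistatic.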

Cryptococcus neoformans [24] = assay: Fungicidal activity against Cryptococcus neoformans at 40 uM measured at 72 hrs by time kill assay; format: functional, organism-based
Candida parapsilosis [25] = assay: Fungicidal activity against Candida parapsilosis 81E at 40 uM after 24 to 48 hrs by time kill assay; format: functional, organism-based; summary of the method: as §5

SMILES: C/C=C/CNC(=N)NCCCCCCCCN1CCCCCCCCNC(=N)NC1=O
- fold change (FC) (Candida albicans [1]): 2.88
- fold change (FC) (Candida albicans [2]): 3.69
- Activity (Candida albicans [3]): Active
- Activity (Candida albicans [4]): Active
- Activity (Candida albicans [5]): Active
- Activity (Candida albicans [6]): Active
- Ratio (Pichia kudriavzevii [7]): 8
- Activity (Cryptococcus neoformans [8]): Active
- fold change (FC) (Candida albicans [9]): 6.13
- fold change (FC) (Candida albicans [10]): 5.86
- fold change (FC) (Candida albicans [11]): 3.9
- fold change (FC) (Candida albicans [12]): 1.63
- fold change (FC) (Candida albicans [13]): 21.54
- fold change (FC) (Candida albicans [14]): 6.89
- fold change (FC) (Candida albicans [15]): 2.63
- fold change (FC) (Candida albicans [16]): 2.66
- MIC (Candida albicans [17]): 5 µM (≈ 2.18 µg/mL)
- MIC (Candida albicans [18]): 5 µM (≈ 2.18 µg/mL)
- MIC (Pichia kudriavzevii [19]): 80 µM (≈ 34.9 µg/mL)
- MIC (Candida parapsilosis [20]): 20 µM (≈ 8.71 µg/mL)
- MIC (Candida parapsilosis [21]): 40 µM (≈ 17.4 µg/mL)
- MIC (Nakaseomyces glabratus): > 80 µM
- MIC (Candida tropicalis): 5 µM (≈ 2.18 µg/mL)
- Activity (Cryptococcus neoformans [22]): Active
- Activity (Candida parapsilosis [23]): Active
- Activity (Cryptococcus neoformans [24]): Active
- Activity (Candida parapsilosis [25]): Active
